Reference: article PMC9076119 (RSC Advances, 2019)
Read-outs that look alike come from different tables or passages of the source.

What was measured:
[1] = system: 3D7 Plasmodium parasites; assay: Effect on parasite morphology and development; type: cell-based, Plasmodium falciparum; conditions: at their IC50 value concentration, ring stage (8–10 h) 3D7 parasites treated
Summary of the method: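 Sorbitol-synchronised P. falciparum 3D7 cultured in human erythrocytes (4% hematocrit) in RPMI with 0.5% albumax. Ring-stage (8–10 h) parasites treated with test compound, E-64 or solvent alone as control. Light microscopy of parasitized RBCs at several time points after treatment, following progression from ring to trophozoite to schizont to merozoites and reinvasion of fresh RBCs as new rings.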

[2] = system: P. falciparum strain 3D7; assay: P. falciparum growth inhibition assay; type: cell-based, Plasmodium falciparum
Summary of the method: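 3D7 parasites kept in human erythrocytes (4% hematocrit) in RPMI with 0.5% albumax and synchronized by repeated sorbitol treatment. Assay wells used complete medium, 2% hematocrit and parasitemia ≤1%. Test compound (0–100 μM final) was added to 8–10 h rings, with a DMSO solvent control. Growth ran 52 h, then SYBR green DNA fluorescence was read. Triplicate wells; experiment repeated twice.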

[3] = Plasmodium falciparum, 3D7, read-out: Inhibition of P. falciparum EC50, 3D7 culture, ring stage 8–10 h, 52 h growth, SYBR green

| SMILES | New ring formation [1] | EC50 [2, 3] | EC50 ([2]; read-out: Inhibition of P. falciparum EC50, 3D7 culture, ring stage 8–10 h, 52 h growth, SYBR green) |
| --- | --- | --- | --- |
| O=[N+]([O-])c1ccc(-n2cc(COc3ccnc4cc(Cl)ccc34)nn2)cc1 [Compound T7, 7-Chloro-4-{[1-(4-nitrophenyl)-1H-1,2,3-triazol-4-yl]methoxy} quinoline] | few new rings | 49.9 µM |  |
| Fc1ccccc1-n1cc(COc2ccnc3cc(Cl)ccc23)nn1 [Compound T5, 7-Chloro-4-{[1-(2-fluorophenyl)-1H-1,2,3-triazol-4-yl]methoxy} quinoline] |  | 49.5 µM | 66.6 µM |
| Fc1ccc(-n2cc(COc3ccnc4cc(Cl)ccc34)nn2)cc1 [Compound T6, 7-Chloro-4-{[1-(4-fluorophenyl)-1H-1,2,3-triazol-4-yl]methoxy} quinoline] |  | ~57.9 µM |  |
| Fc1ccc(-n2cc(COc3ccnc4cc(Cl)ccc34)nn2)cc1F [Compound T4, 7-Chloro-4-{[1-(3,4-difluorophenyl)-1H-1,2,3-triazol-4-yl]methoxy} quinoline] | few new rings | 21.9 µM |  |
| COc1ccc(-n2cc(COc3ccnc4cc(Cl)ccc34)nn2)cc1 [Compound T8, 7-Chloro-4-{[1-(4-methoxyphenyl)-1H-1,2,3-triazol-4-yl]methoxy} quinoline] |  | 51.7 µM |  |
| Clc1ccc2c(OCc3cn(-c4ccccc4)nn3)ccnc2c1 [Compound T10, 7-Chloro-4-[(1-phenyl-1H-1,2,3-triazol-4-yl)methoxy] quinoline] |  | ~57.6 µM |  |
| FC(F)(F)c1cccc(-n2cc(COc3ccnc4cc(Cl)ccc34)nn2)c1 [Compound T1, 7-Chloro-4-({1-[3-(trifluoromethyl)phenyl]-1H-1,2,3-triazol-4yl}methoxy) quinoline] |  | 49.5 µM |  |
| Cc1ccccc1-n1cc(COc2ccnc3cc(Cl)ccc23)nn1 [Compound T9, 7-Chloro-4-{[1-(2-methylphenyl)-1H-1,2,3-triazol-4-yl]methoxy} quinoline] |  | 147 µM |  |
